Values after ≈ are worked out from the molar mass of the structure shown.
Experiments:
[1] = Solubility of the compound at pH 7.4 after 18 hrs by UV spectrometry; assay type: physicochemical; settings: buffer, pH 7.4
Outline: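 10 mM DMSO stocks diluted 100-fold in system solution buffer pH 7.4 and held 18 h at room temperature. Filtered, diluted 1:1 with isopropanol and measured by UV (230–500 nm). Compared against a 600-fold diluted reference in buffer/isopropanol. Triplicates.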

[2] = Half life in mouse liver microsomes; assay type: ADME, Microsome
Outline: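 Mouse liver microsomes at 0.6381 mg/mL protein in 0.1 M potassium phosphate pH 7.4 with EDTA. Reaction started with NADPH regenerating system at 37°C; six time points including 0, triplicate wells. Quenched in cold acetonitrile with warfarin internal standard, analysed by LC–MS. Half-life from a first-order least-squares fit.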

[3] = Half life in human liver microsomes; assay type: ADME, Microsome
[4] = Apparent permeability of the compound from apical to basal side of human Caco2 cells at 50 umol/L after 2 hrs by UPLC/MS analysis; assay type: ADME, cell-based; settings: Caco-2
Outline: (§1)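 Caco-2 monolayers grown 7 days on Transwell inserts, washed with HBSS/HEPES pH 7.4. Compound at 50 µmol/L added apically or basolaterally, then 2 h at 37°C. Receiver side sampled and quantified by UPLC/MS. Papp = (dQ/dt)/(A×C0), triplicates.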

[5] = Apparent permeability of the compound from basal to apical side of human Caco2 cells at 50 umol/L after 2 hrs by UPLC/MS analysis; assay type: ADME, cell-based; settings: Caco-2; outline: as §1
[6] = Plasma protein binding in mouse at 10 uM after 4 hrs by LC/MS analysis; assay type: ADME, cell-free; settings: read-out: PPB (converted)
Outline: (§2)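 Compound at 10 µM (0.1% DMSO) in mouse or human plasma. Rapid equilibrium dialysis (MWCO 8K) against DPBS pH 7.4, 4 h at 37°C with orbital shaking. Both chambers matrix-matched, precipitated with acetonitrile containing warfarin internal standard, quantified by LC–MS. %Free = buffer/plasma × 100; %Bound = 100 − %Free.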

[7] = Plasma protein binding in human at 10 uM after 4 hrs by LC/MS analysis; assay type: ADME, cell-free; settings: read-out: PPB (converted); outline: as §2
Staphylococcus aureus = experiment: Antibacterial activity against Staphylococcus aureus ATCC 29213 after overnight incubation by microbroth dilution technique; assay type: functional
Outline: (§3)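 Two-fold serial broth dilutions per CLSI; inoculum about 10^5 CFU/mL; top final drug concentration 200 µg/mL; incubated aerobically overnight at 37°C. MIC read visually as the lowest concentration with no visible growth.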

Streptococcus pyogenes = experiment: Antibacterial activity against Streptococcus pyogenes ATCC 700294 after overnight incubation by microbroth dilution technique; assay type: functional; outline: as §3
Streptococcus pneumoniae = experiment: Antibacterial activity against Streptococcus pneumoniae DAW27 after overnight incubation by microbroth dilution technique; assay type: functional; outline: as §3
Enterococcus faecalis = experiment: Antibacterial activity against Enterococcus faecalis ATCC 3186 after overnight incubation by microbroth dilution technique; assay type: functional; outline: as §3
Bacillus subtilis = experiment: Antibacterial activity against Bacillus subtilis ATCC 23857 after overnight incubation by microbroth dilution technique; assay type: functional
Outline: (§4)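 Non-mycobacterial strains: two-fold serial dilutions in broth by CLSI microbroth dilution. Inoculum about 10^5 cfu/mL; top final drug concentration 200 µg/mL. Aerobic incubation at 37°C overnight. MIC read visually as the lowest concentration with no visible growth.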

Bacillus anthracis = experiment: Antibacterial activity against Bacillus anthracis Sterne 34F2 after overnight incubation by microbroth dilution technique; assay type: functional; outline: as §4
Escherichia coli = experiment: Antibacterial activity against Escherichia coli K12 after overnight incubation by microbroth dilution technique; assay type: functional; settings: K-12; outline: as §4
[8] = Cmax in rat at 10 mg/kg, iv; assay type: ADME, organism-based; parameters: dose 10 mg/kg, route intravenous; settings: in vivo
Outline: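 Rats (n=5) given 10 mg/kg IV via femoral vein catheter. Vehicle was 2% ethanol/saline or 30% DMSO/30% propylene glycol/20% PEG 3000/20% saline, depending on compound. Serial plasma sampled 0–48 h and assayed by LC-MS/MS after acetonitrile precipitation. Cmax read by visual inspection of the concentration–time curve.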

[9] = Volume of distribution in rat; assay type: ADME, organism-based; settings: in vivo
Outline: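 Plasma concentration–time data from rats (n=5) after IV 10 mg/kg or oral 100 mg/kg. Samples taken 0.25–48 h and measured by LC-MS/MS. Non-compartmental analysis; Vd calculated as AUMC0-∞ × dose divided by the square of AUC0-∞.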

[10] = Drug excretion in rat urine; assay type: ADME; settings: read-out: Drug excretion

| SMILES | solubility at 18 h [1] | half-life [2] | half-life [3] | Papp A→B at 2 h, 50 µM [4] | Papp B→A at 2 h, 50 µM [5] | fraction unbound at 4 h, 10 µM [6] | fraction unbound at 4 h, 10 µM [7] | MIC (Staphylococcus aureus) | MIC (Streptococcus pyogenes) | MIC (Streptococcus pneumoniae) | MIC (Enterococcus faecalis) | MIC (Bacillus subtilis) | MIC (Bacillus anthracis) | MIC (Escherichia coli) | Cmax [8] | Vd [9] | dose excreted [10] |
| --- | --- | --- | --- | --- | --- | --- | --- | --- | --- | --- | --- | --- | --- | --- | --- | --- | --- |
| CN1CCN(c2ccc(C3CC(c4ccc([N+](=O)[O-])o4)=NO3)cn2)C(=O)C1 (stereo not given) | 0.0289 mg/mL (≈ 77.8 µM) | 0.35 h | 4.24 h | 366 nm/s | 333 nm/s | 0.402 | 0.511 | 12.5 mg/L (≈ 33.7 µM) | 50 mg/L (≈ 135 µM) | 50 mg/L (≈ 135 µM) | 100 mg/L (≈ 269 µM) | 25 mg/L (≈ 67.3 µM) | 25 mg/L (≈ 67.3 µM) | 50 mg/L (≈ 135 µM) | – | – | – |
| CN1CCN(c2ccc(C3CC(c4ccc([N+](=O)[O-])o4)=NO3)cc2F)C(=O)C1 (stereo not given) | 0.0292 mg/mL (≈ 75.2 µM) | 0.62 h | 4.81 h | 270 nm/s | 386 nm/s | 0.172 | 0.391 | 6.25 mg/L (≈ 16.1 µM) | 50 mg/L (≈ 129 µM) | 50 mg/L (≈ 129 µM) | 100 mg/L (≈ 257 µM) | – | 25 mg/L (≈ 64.4 µM) | 200 mg/L (≈ 515 µM) | – | – | – |
| O=C1COCCN1c1ccc(C2CC(c3ccc([N+](=O)[O-])o3)=NO2)cc1 (stereo not given) | 0.0259 mg/mL (≈ 72.4 µM) | 1.4 h | 10 h | 126 nm/s | 565 nm/s | 0.34 | 0.357 | 6.25 mg/L (≈ 17.5 µM) | 100 mg/L (≈ 280 µM) | 200 mg/L (≈ 560 µM) | > 200 mg/L | 6.25 mg/L (≈ 17.5 µM) | 25 mg/L (≈ 70 µM) | 25 mg/L (≈ 70 µM) | – | – | – |
| O=C1COCCN1c1ccc(C2CC(c3ccc([N+](=O)[O-])o3)=NO2)cn1 (stereo not given) | 0.0219 mg/mL (≈ 61.2 µM) | 1.01 h | 1.52 h | 86.1 nm/s | 457 nm/s | 0.411 | 0.398 | 12.5 mg/L (≈ 34.9 µM) | – | 50 mg/L (≈ 140 µM) | > 200 mg/L | 12.5 mg/L (≈ 34.9 µM) | 25 mg/L (≈ 69.8 µM) | 25 mg/L (≈ 69.8 µM) | – | – | – |
| O=C1COCCN1c1ccc(C2CC(c3ccc([N+](=O)[O-])o3)=NO2)cc1F (stereo not given) | 0.0126 mg/mL (≈ 33.5 µM) | 1.38 h | 8.31 h | 154 nm/s | 424 nm/s | 0.203 | 0.292 | 6.25 mg/L (≈ 16.7 µM) | 100 mg/L (≈ 266 µM) | 200 mg/L (≈ 533 µM) | 200 mg/L (≈ 533 µM) | – | 25 mg/L (≈ 66.6 µM) | > 200 mg/L | – | – | – |
| CC(=O)NC[C@H]1CN(c2ccc(N3CCOCC3)c(F)c2)C(=O)O1 [LINEZOLID] | – | – | – | – | – | – | – | – | – | – | – | – | – | – | 15 µg/mL | 0.72 L/kg | 73% |

Reference: ChEMBL document CHEMBL2146426, “Antitubercular nitrofuran isoxazolines with improved pharmacokinetic properties” (Bioorg Med Chem, 2012)
